From PubChem
ERa coact pot: enhances coactivator binding to human estrogen receptor alpha; P03372; TR-FRET ERalpha-LBD/SRC-Cy5 coactivator binding, 2 h; 100 = basal binding, no effect; coactivator binding (% of control), % at 25.6 µM; 86,000 compounds, 1.3% hits; AID 639; in the data active = activity above about 200%;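 also: binding measured in presence of low estradiol as agonist stimulus; 0% = peptide alone without receptor and 100% = receptor with peptide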
Target sequence (P03372 whole entry, looked up, the tested form may be a part): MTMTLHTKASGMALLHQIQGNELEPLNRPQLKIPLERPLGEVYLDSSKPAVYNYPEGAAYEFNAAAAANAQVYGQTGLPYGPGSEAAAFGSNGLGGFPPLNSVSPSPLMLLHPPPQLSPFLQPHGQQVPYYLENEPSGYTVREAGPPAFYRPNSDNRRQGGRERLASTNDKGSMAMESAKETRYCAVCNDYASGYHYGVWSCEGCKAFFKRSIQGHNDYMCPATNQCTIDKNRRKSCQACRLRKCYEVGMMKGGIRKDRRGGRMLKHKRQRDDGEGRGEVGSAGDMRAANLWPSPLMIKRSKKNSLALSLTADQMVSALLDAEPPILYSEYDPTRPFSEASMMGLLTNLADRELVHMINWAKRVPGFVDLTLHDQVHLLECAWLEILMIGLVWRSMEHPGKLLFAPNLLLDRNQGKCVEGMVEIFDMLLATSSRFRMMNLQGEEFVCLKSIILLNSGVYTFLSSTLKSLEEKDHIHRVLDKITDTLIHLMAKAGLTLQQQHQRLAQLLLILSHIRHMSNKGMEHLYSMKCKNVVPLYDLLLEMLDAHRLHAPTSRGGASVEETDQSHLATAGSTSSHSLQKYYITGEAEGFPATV
HUVEC prolif 384: human endothelial cell proliferation inhibition; viability, % at 10 µM (by protocol); HUVEC proliferation, CellTiter-Glo luminescence, 72 h; hits give low values; 86,000 compounds, 1.1% hits; AID 648;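 active = viability at or below 30%; inactive = viability above 30%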;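 also: 100% = median luminescence of DMSO-only cell control wells on each plate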
ERa coact inh: blocks coactivator binding to human estrogen receptor alpha | TR-FRET ER-alpha LBD / SRC-1 peptide, estradiol-bound | AID 629 | 86,000 compounds, 1.7% hits | inhibition, % at 25.6 µM; in the data active = inhibition above about 50%;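 also: 0% = receptor plus peptide control and 100% = peptide only without receptor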
H69AR inhibit: blocks growth of human H69AR lung tumor cells. 85,000 compounds, 6% hits. viability, % at 10 µM. AID 598. H69AR lung tumor viability, ATP luminescence, 72 h; hits give low values;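 active = viability at or below 40%; inactive = viability above 40%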;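 also: multidrug resistant small cell line overexpressing MRP-1 efflux transporter; 100% = mean luminescence of untreated control wells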
Fibroblast inh: blocks proliferation of human lung fibroblasts; LL 47 human lung fibroblast viability, ATP luminescence; hits give low values; 85,000 compounds, 1.1% hits; viability, % at 10 µM;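 active = viability at or below 50% in the single dose screen; inactive = viability above 50%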;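 also: compound exposure lasted 72 h before the ATP readout; 100% = median luminescence of untreated cell-only wells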
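test system = LL 47 human lung fibroblasts | amount = 1,150 fibroblasts seeded per well | medium = 15% FBS in IMEM | times = overnight cell rest, 72 h compound treatment at 37 °C | measured by = CellTiter-Glo luminescence measuring cellular ATP | read-out = viability percentage against median untreated-cell control | benchmarks = cell-only wells, no compound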
ERb SRC1 inh: ER-beta (human) coactivator binding inhibition | AID 633 | 86,000 compounds, 1.3% hits | TR-FRET ER-beta LBD / SRC1-Cy5 peptide binding; receptor agonist-loaded with 1 µM estradiol | Q92731 | inhibition, % at 25.6 µM;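 active = compounds whose percent inhibition of the receptor-coactivator binding signal exceeds about 50% in the single-dose screen, limit read from the data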;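 also: 0% = receptor plus peptide wells without compound and 100% = peptide-only wells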
* hit, by the source's call; x = not tested or not shown; [ ] = dose if it differs, or a comment. Hits are enriched below; roughly 9.2% of the tested compounds scored in any of these assays.

SMILES	ERa coact pot	HUVEC prolif 384	ERa coact inh	H69AR inhibit	Fibroblast inh	ERb SRC1 inh
O=C(Nc1ccc(N2CCCCC2)c(C(=O)O)c1)c1ccco1	108	100	22	95	106	19
O=C(N1CCCC1)C12CCC3CC(CC(C3)C1)C2	109	95	6	82	99	-8
CCOc1ccc(Nc2oc(-c3ccccc3Cl)nc2C#N)cc1	23	93	71*	43	100	31
CC(=O)C1=C(O)C(=O)N(c2cccc(C(=O)O)c2)C1c1ccc(F)cc1 (configuration not stated)	121	112	-4	101	100	-5
Cc1cc(C)cc(OCC(=O)NCCN2CCOCC2)c1	112	101	-10	90	100	85*[fluorescence artefact?]
CC1=CC(C)(C)N(S(=O)(=O)c2ccc(C)cc2)c2ccccc21	171	63	-24	28*	52	0
CCC(C(=O)NCc1ccco1)n1nc(-c2ccc(OC)cc2)ccc1=O (configuration not stated)	227*[fluorescence artefact?]	94	42	86	94	37
Cc1ccc(C(C#N)c2ccc3c(C(F)(F)F)cc(C(F)(F)F)nc3n2)cc1 (configuration not stated)	109	62	-4	24*	75	10
CN1CCN(S(=O)(=O)c2ccc(NC(=O)Nc3cccc(Cl)c3)cc2)CC1	104	3.2*	-6	35*	83	-1
O=C(c1cc(-c2ccncc2)nc2ccccc12)N1CCN(c2ccc(N3CCOCC3)nn2)CC1	90	86	-1	72	93	-4
Cn1c(COc2ccccc2)nnc1SCCC(=O)Nc1ccccc1	110	87	-7	96	98	1
Cc1cc(S(=O)(=O)NC2CCCCC2)ccc1OCC(=O)NCc1ccccn1	104	105	-9	77	100	-17
CCn1nnc(NC(=O)CSc2ccc(Cl)cc2)n1	29	95	90*	103	98	82*
CCn1ncc(C2=NOC(C(=O)NCc3ccc(Cl)cc3)C2)c1C (configuration not stated)	111	56	7	37*	67	6
CC(C)(C)c1ccccc1OCCCCCNCCO	99	91	-1	11*	79	-7
CCN(CC)C(=O)c1sc(NC(=O)c2ccoc2C)c(C(=O)OC)c1C	91	104	-12	99	91	0
CCn1c(=O)cc(SCC(=O)N2CCN(c3ccccc3F)CC2)c2ccccc21	101	77	-3	79	100	-12
CCCS(=O)(=O)NCCc1cc2ccc(C)cc2[nH]c1=O	104	95	-1	x	96	2
CC1(C)C(=O)OC(c2ccccc2)C2(CCCC2)C1=O (configuration not stated)	135	102	-8	99	98	3
COc1c(Cl)ccc(Cl)c1C(=O)OCC(=O)O	121	91	-4	105	x	-4
COC(=O)c1cc2sc(Cl)cc2n1CC(=O)Nc1ccc(OC)c(OC)c1OC	109	83	54*[fluorescence artefact?]	71	103	25
O=C(NCC(c1cccnc1)N1CCN(c2ccc(F)cc2)CC1)c1ccc(F)cc1 (configuration not stated)	120	93	-5	89	96	-8
Cc1ccccc1Nc1nc(N)nc(CSc2nnc(-c3ccccc3)n2C)n1	102	99	-8	76	98	-8
CCOC(=O)c1sc2nc(CC(=O)OC)nc(NCc3ccc(Cl)cc3)c2c1C	339*[fluorescence artefact?]	102	37	87	88	8
Cc1nc2ccccc2n1CCc1nc2c3ccccc3nc(SCC(=O)NCc3ccco3)n2n1	194	79	48	21*	10*	7
O=C(COc1ccc(F)c(Cl)c1)c1ccc[nH]1	40	93	66*[fluorescence artefact?]	92	x	45
CCSc1nnc(NC(=O)C(C)(C(F)(F)F)C(F)(F)F)s1	128	84	4	88	100	1
CN1CCN(Cn2cc(/C=C/C(=O)c3ccccc3)c3ccccc32)CC1	57	66	1	12*	92	7
CCn1ncc(Cl)c1C(=O)NC(C)c1ccccc1 (configuration not stated)	100	97	10	85	99	-19
